Columns and labels:
[1] = system: Chikungunya virus; experiment: Antiviral activity against Chikungunya virus Indian Ocean strain 899 infected in African green monkey Vero cells assessed as protection against virus-induced cytopathic effect after 5 days by MTS assay; type: functional, organism-based; conditions: Indian Ocean strain 899, Vero, 120 h
[2] = Cytotoxicity against African green monkey Vero cells by MTS assay; type: cell-based; conditions: chlorocebus sabaeus
In short: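 Uninfected Vero A cells were exposed to the same compound concentrations as the CHIKV antiviral plates and incubated 5 days at 37 °C, 5% CO2. MTS/PMS was added for 1.5 h and absorbance read at 498 nm. OD values were converted to control percentages, and CC50 was obtained by logarithmic interpolation. Values are medians ± absolute deviation of at least three independent assays.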

[3] = Inhibition of DENV2 N-terminal His6-tagged NS5 protein expressed in Escherichia coli using (Poly U) RNA template […] in presence of ATP by picogreen dye based assay; parameters: species or system dengue virus type 2
[4] = Inhibition of ZIKV N-terminal His6-tagged NS5 protein expressed in Escherichia coli using (Poly U) RNA template […] in presence of ATP by picogreen dye based assay; parameters: species or system Zika virus
[5] = Selectivity index, ratio of CC50 for African green monkey Vero cells to EC50 for Chikungunya virus Indian Ocean strain 899 infected in African green monkey Vero cells; type: toxicity; conditions: read-out: Ratio CC50/EC50
In short: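 SI is CC50 (Vero) divided by EC50 (CHIKV) from the same 5-day MTS assay. For CC50, uninfected Vero A cells were exposed to the same compound concentrations. CC50 is the concentration reducing viable cells by 50%, by logarithmic interpolation of OD 498 nm control percentages. Median of ≥3 independent assays.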

[6] = Inhibition of ZIKV N-terminal His6-tagged NS5 protein expressed in Escherichia coli using (Poly U) RNA template […] in presence of ATP/Triton-X-100 by picogreen dye based assay; parameters: species or system Zika virus
[7] = Inhibition of GTP-bodipy binding to DENV2 N-terminal His6-tagged NS5 protein expressed in Escherichia coli after 15 mins by fluorescence polarization assay; parameters: species or system dengue virus type 2; conditions: read-out: Kd(app)
In short: (§1)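 Buffer was 50 mM Tris pH 7.5, 50 mM NaCl, 0.01% NP40 and 1 mM DTT, with 50 nM GTP-bodipy. NS5 was 300 nM for DENV-2 and 150 nM for ZIKV, with seven compound concentrations in 5% DMSO. Plates were incubated 15 min at room temperature, and fluorescence polarization was read at 485/520 nm after background subtraction. Kdapp was curve-fitted from triplicates in a single experiment.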

[8] = Inhibition of GTP-bodipy binding to ZIKV N-terminal His6-tagged NS5 protein expressed in Escherichia coli after 15 mins by fluorescence polarization assay; parameters: species or system Zika virus; conditions: read-out: Kd(app); in short: as §1
[9] = Inhibition of DENV2 N-terminal His6-tagged NS5 protein expressed in Escherichia coli using (Poly U) RNA template […] in presence of ATP/Triton-X-100 by picogreen dye based assay; parameters: species or system dengue virus type 2

Row | SMILES | EC50 [1] | CC50 [2] | IC50 [3] | IC50 [4] | selectivity ratio [5] | IC50 [6] | Kd [7] | Kd [8] | IC50 [9]
1 | Cn1c(=O)c2c(c3ccccc31)OC(C)(C)[C@H]1CC[C@@](C)(O)[C@H](Cl)[C@H]21 | > 277 µM | > 208 µM | > 119 µM | > 138 µM |  |  |  |  | 
2 | C=C(C)[C@@]12OC3(c4ccccc4)O[C@@]4([C@H]([C@H]1O)[C@@H]1O[C@]1(CO)[C@@H](O)[C@@]1(O)[C@H]4C[C@H](C)[C@@H]1OC(=O)c1ccccc1)[C@](C)(O3)[C@@H]2OC(=O)c1ccccc1 | 4.4 µM | 49 µM | > 69 µM | > 69 µM | 11 |  |  |  | 
3 | CO[C@]12Oc3c(cc4c(c3C)C(=O)C(=O)c3cc(C)c(O)cc3-4)O[C@H]1c1c(cc(O)c3cc(C)c(O)cc13)C(C)(C)C2=O | > 172 µM | > 172 µM | 12.1 µM | 8.1 µM |  | 36 µM | 9.3 µM | 32.1 µM | 67.2 µM
4 | COc1cc2c3c(cc(O)c2cc1C)C(C)(C)C(=O)[C@]1(OC)Oc2c(cc4c(cc(OC)c5cc(C)c(OC)cc54)c2C)O[C@@H]31 |  |  | 17.8 µM | 12.7 µM |  | > 100 µM | > 100 µM | > 100 µM | > 100 µM
5 | Nc1ncnc2c1ncn2[C@@H]1O[C@H](COP(=O)(O)OP(=O)(O)OP(=O)(O)O)C[C@H]1O |  |  | 0.07 µM | 0.14 µM |  |  |  |  | 
6 | COc1cc2c3c(cc(O)c2cc1C)C(C)(C)C(=O)[C@@]1(OC)Oc2c(cc4c(cc(OC)c5cc(C)c(OC)cc54)c2C)O[C@@H]31 |  |  | 21.7 µM | 13.6 µM |  | > 100 µM | > 100 µM | > 100 µM | > 100 µM
7 | C=C(C)[C@@]12OC3(c4ccccc4)O[C@@H]1[C@@H]1[C@@H]4O[C@]4(CO)[C@@H](O)[C@@]4(O)[C@@H](C[C@H](C)[C@@H]4OC(=O)c4ccccc4)[C@@]1(O3)[C@](C)(O)[C@@H]2OC(=O)c1ccccc1 | 10 µM | 52 µM | > 69 µM | > 69 µM | 5 |  |  |  | 
8 | CC1(C)Oc2c(c(=O)[nH]c3ccccc23)[C@H]2[C@@H](Cl)[C@](C)(O)CC[C@@H]21 | > 288 µM | > 288 µM |  |  |  |  |  |  | 
9 | COc1cc2c3c(cc(O)c2cc1C)C(C)(C)C(=O)[C@@]1(OC)Oc2c(cc4c(cc(OC)c5cc(C)c(O)cc54)c2C)O[C@@H]31 |  |  | 14.5 µM | 10.9 µM |  | > 100 µM | > 100 µM | > 100 µM | > 100 µM
10 | COc1cc2c(C)c3c(cc2c2cc(O)c(C)cc12)O[C@H]1c2c(cc(O)c4cc(C)c(O)cc24)C(C)(C)C(=O)[C@@]1(OC)O3 | > 86 µM | > 172 µM | 4.5 µM | 4.8 µM |  | > 100 µM | > 100 µM | > 100 µM | > 100 µM
11 | CC(=O)OCn1c(=O)c2c(c3ccccc31)OC(C)(C)[C@H]1CC[C@@](C)(O)[C@H](Cl)[C@H]21 | > 239 µM | > 239 µM | > 119 µM | > 138 µM |  |  |  |  | 
12 | Cn1c2c(c(=O)c3ccccc31)[C@H]1[C@@H](Cl)[C@](C)(O)CC[C@@H]1C(C)(C)O2 | > 277 µM | > 277 µM |  |  |  |  |  |  | 
13 | COc1cc2c(C)c3c(cc2c2cc(O)c(C)cc12)O[C@H]1c2c(cc(O)c4cc(C)c(O)cc24)C(C)(C)C(=O)[C@]1(OC)O3 | > 172 µM | > 129 µM | 9.1 µM | 8.1 µM |  | > 100 µM | > 100 µM | > 100 µM | > 100 µM
